{
  "source": "ChEMBL document CHEMBL5724801",
  "about": "“EUbOPEN Chemogenomics Library - Multiplex” (2024)",
  "key": {"[1]": {"test_system": "Fibroblast", "experiment": "Multiplex assay against human fibroblast", "type": "toxicity, cell-based", "in_short": "(§1)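 Live cells were stained at seeding with Hoechst33342, BioTracker Green Microtubule Cytoskeleton Dye, MitoTracker Red and Annexin V Alexa Fluor 680, then imaged on a CQ1 microscope at 37°C and 5% CO2 after compound addition. CellPathfinder machine-learning gating split cells into Hoechst high-intensity objects or normal cells. Normal cells were split into healthy, pyknosed or fragmented nuclei, and pyknosed cells into mitotic or apoptotic. Tubulin, mitochondrial-mass and membrane-permeability phenotypes are per cents of healthy-nucleus cells.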"}, "[2]": {"test_system": "HEK-293T", "experiment": "Multiplex assay against HEK293T", "type": "toxicity, cell-based", "conditions": "human", "in_short": "as §1"}, "[3]": {"conditions": "12 h, 1 µM, compound concentration 1 uM"}, "[4]": {"conditions": "12 h, 10 µM, compound concentration 10 uM"}, "[5]": {"conditions": "24 h, 1 µM, compound concentration 1 uM"}, "[6]": {"conditions": "24 h, 10 µM, compound concentration 10 uM"}, "[7]": {"conditions": "48 h, 1 µM, compound concentration 1 uM"}, "[8]": {"conditions": "48 h, 10 µM, compound concentration 10 uM"}},
  "note": "Several values for one entry are separate records, joined by “and”; a condition that tells them apart may be missing. Equal values may be shown once.",
  "data": [
    {"smiles": "CCCCCN1C(=O)C2(COc3cc4c(cc32)OCO4)c2ccccc21", "note": "(configuration not stated)", "values": [
      {"measurement": "Population Apoptotic (%)", "setting": "[1]; [3]", "value": "17.31% and 20.59%"},
      {"measurement": "Population Fragmented Nuclei (%)", "setting": "[1]; [3]", "value": "11.05% and 2.26%"},
      {"measurement": "Population Healthy Nuclei (%)", "setting": "[1]; [3]", "value": "61.58% and 82.35%"},
      {"measurement": "Population Hoechst High Intensity Objects (%)", "setting": "[1]; [3]", "value": 0, "unit": "%"},
      {"measurement": "Population Membrane Permeable-Phenotype (%)", "setting": "[1]; [3]", "value": "2.56% and 3.85%"},
      {"measurement": "Population Mitochondria Different-Phenotype (%)", "setting": "[1]; [3]", "value": "11.97% and 6.04%"},
      {"measurement": "Population Mitotic Cells (%)", "setting": "[1]; [3]", "value": "82.69% and 79.41%"},
      {"measurement": "Population Normal (%)", "setting": "[1]; [3]", "value": 100, "unit": "%"},
      {"measurement": "Population Pyknosed Nuclei (%)", "setting": "[1]; [3]", "value": "27.37% and 15.38%"},
      {"measurement": "Population Tubulin-Different-Phenotype (%)", "setting": "[1]; [3]", "value": "20.51% and 12.09%"},
      {"measurement": "Total Cell Count", "setting": "[1]; [3]", "value": "190 and 221"},
      {"measurement": "Population Fragmented Nuclei (%)", "setting": "[1]; [4]", "value": "8.24% and 5.79%"},
      {"measurement": "Population Healthy Nuclei (%)", "setting": "[1]; [4]", "value": "54.95% and 72.97%"},
      {"measurement": "Population Hoechst High Intensity Objects (%)", "setting": "[1]; [4]", "value": 0, "unit": "%"},
      {"measurement": "Population Membrane Permeable-Phenotype (%)", "setting": "[1]; [4]", "value": "4% and 3.7%"},
      {"measurement": "Population Mitochondria Different-Phenotype (%)", "setting": "[1]; [4]", "value": "14% and 13.76%"},
      {"measurement": "Population Mitotic Cells (%)", "setting": "[1]; [4]", "value": "97.01% and 85.45%"},
      {"measurement": "Population Normal (%)", "setting": "[1]; [4]", "value": 100, "unit": "%"},
      {"measurement": "Population Pyknosed Nuclei (%)", "setting": "[1]; [4]", "value": "36.81% and 21.24%"},
      {"measurement": "Population Tubulin-Different-Phenotype (%)", "setting": "[1]; [4]", "value": "36% and 35.45%"},
      {"measurement": "Total Cell Count", "setting": "[1]; [4]", "value": "182 and 259"},
      {"measurement": "Population Apoptotic (%)", "setting": "[1]; [5]", "value": "18.18% and 13.04%"},
      {"measurement": "Population Fragmented Nuclei (%)", "setting": "[1]; [5]", "value": "9.76% and 2.67%"},
      {"measurement": "Population Healthy Nuclei (%)", "setting": "[1]; [5]", "value": "74.15% and 87.11%"},
      {"measurement": "Population Hoechst High Intensity Objects (%)", "setting": "[1]; [5]", "value": 0, "unit": "%"},
      {"measurement": "Population Membrane Permeable-Phenotype (%)", "setting": "[1]; [5]", "value": "4.61% and 1.53%"},
      {"measurement": "Population Mitochondria Different-Phenotype (%)", "setting": "[1]; [5]", "value": "7.89% and 4.59%"},
      {"measurement": "Population Mitotic Cells (%)", "setting": "[1]; [5]", "value": "81.82% and 86.96%"},
      {"measurement": "Population Normal (%)", "setting": "[1]; [5]", "value": 100, "unit": "%"},
      {"measurement": "Population Pyknosed Nuclei (%)", "setting": "[1]; [5]", "value": "16.1% and 10.22%"},
      {"measurement": "Population Tubulin-Different-Phenotype (%)", "setting": "[1]; [5]", "value": "16.45% and 15.82%"},
      {"measurement": "Total Cell Count", "setting": "[1]; [5]", "value": "205 and 225"},
      {"measurement": "Population Apoptotic (%)", "setting": "[1]; [6]", "value": "4.65% and 8.82%"},
      {"measurement": "Population Fragmented Nuclei (%)", "setting": "[1]; [6]", "value": "8.78% and 2.37%"},
      {"measurement": "Population Healthy Nuclei (%)", "setting": "[1]; [6]", "value": "70.24% and 84.19%"},
      {"measurement": "Population Hoechst High Intensity Objects (%)", "setting": "[1]; [6]", "value": 0, "unit": "%"},
      {"measurement": "Population Membrane Permeable-Phenotype (%)", "setting": "[1]; [6]", "value": "1.39% and 0.94%"},
      {"measurement": "Population Mitochondria Different-Phenotype (%)", "setting": "[1]; [6]", "value": "13.19% and 12.21%"},
      {"measurement": "Population Mitotic Cells (%)", "setting": "[1]; [6]", "value": "95.35% and 91.18%"},
      {"measurement": "Population Normal (%)", "setting": "[1]; [6]", "value": 100, "unit": "%"},
      {"measurement": "Population Pyknosed Nuclei (%)", "setting": "[1]; [6]", "value": "20.98% and 13.44%"},
      {"measurement": "Population Tubulin-Different-Phenotype (%)", "setting": "[1]; [6]", "value": "42.36% and 37.09%"},
      {"measurement": "Total Cell Count", "setting": "[1]; [6]", "value": "205 and 253"},
      {"measurement": "Population Fragmented Nuclei (%)", "setting": "[1]; [7]", "value": "11.57% and 4.05%"},
      {"measurement": "Population Healthy Nuclei (%)", "setting": "[1]; [7]", "value": "82.41% and 89.64%"},
      {"measurement": "Population Hoechst High Intensity Objects (%)", "setting": "[1]; [7]", "value": 0, "unit": "%"},
      {"measurement": "Population Membrane Permeable-Phenotype (%)", "setting": "[1]; [7]", "value": "1.12% and 3.02%"},
      {"measurement": "Population Mitotic Cells (%)", "setting": "[1]; [7]", "value": "92.31% and 64.29%"},
      {"measurement": "Population Normal (%)", "setting": "[1]; [7]", "value": 100, "unit": "%"},
      {"measurement": "Population Pyknosed Nuclei (%)", "setting": "[1]; [7]", "value": "6.02% and 6.31%"},
      {"measurement": "Population Tubulin-Different-Phenotype (%)", "setting": "[1]; [7]", "value": "5.62% and 14.07%"},
      {"measurement": "Total Cell Count", "setting": "[1]; [7]", "value": "216 and 222"},
      {"measurement": "Population Apoptotic (%)", "setting": "[1]; [8]", "value": "37.5% and 23.53%"},
      {"measurement": "Population Fragmented Nuclei (%)", "setting": "[1]; [8]", "value": "7.32% and 3.05%"},
      {"measurement": "Population Healthy Nuclei (%)", "setting": "[1]; [8]", "value": "84.88% and 90.46%"},
      {"measurement": "Population Hoechst High Intensity Objects (%)", "setting": "[1]; [8]", "value": 0, "unit": "%"},
      {"measurement": "Population Membrane Permeable-Phenotype (%)", "setting": "[1]; [8]", "value": "1.15% and 2.95%"},
      {"measurement": "Population Mitochondria Different-Phenotype (%)", "setting": "[1]; [8]", "value": "15.52% and 5.91%"},
      {"measurement": "Population Mitotic Cells (%)", "setting": "[1]; [8]", "value": "62.5% and 76.47%"},
      {"measurement": "Population Normal (%)", "setting": "[1]; [8]", "value": 100, "unit": "%"},
      {"measurement": "Population Pyknosed Nuclei (%)", "setting": "[1]; [8]", "value": "7.8% and 6.49%"},
      {"measurement": "Population Tubulin-Different-Phenotype (%)", "setting": "[1]; [8]", "value": "16.09% and 33.76%"},
      {"measurement": "Total Cell Count", "setting": "[1]; [8]", "value": "205 and 262"},
      {"measurement": "Population Apoptotic (%)", "setting": "[2]; [3]", "value": "10.57% and 8.94%"},
      {"measurement": "Population Fragmented Nuclei (%)", "setting": "[2]; [3]", "value": "1.96% and 2%"},
      {"measurement": "Population Hoechst High Intensity Objects (%)", "setting": "[2]; [3]", "value": 0, "unit": "%"},
      {"measurement": "Population Membrane Permeable-Phenotype (%)", "setting": "[2]; [3]", "value": 0, "unit": "%"},
      {"measurement": "Population Mitotic Cells (%)", "setting": "[2]; [3]", "value": "89.43% and 91.06%"},
      {"measurement": "Population Normal (%)", "setting": "[2]; [3]", "value": 100, "unit": "%"},
      {"measurement": "Population Pyknosed Nuclei (%)", "setting": "[2]; [3]", "value": "40.2% and 82%"},
      {"measurement": "Total Cell Count", "setting": "[2]; [3]", "value": "306 and 150"},
      {"measurement": "Population Apoptotic (%)", "setting": "[2]; [4]", "value": "8.79% and 6.67%"},
      {"measurement": "Population Fragmented Nuclei (%)", "setting": "[2]; [4]", "value": "0.63% and 1.94%"},
      {"measurement": "Population Hoechst High Intensity Objects (%)", "setting": "[2]; [4]", "value": "0.31% and 0%"},
      {"measurement": "Population Membrane Permeable-Phenotype (%)", "setting": "[2]; [4]", "value": "1.48% and 0%"},
      {"measurement": "Population Mitochondria Different-Phenotype (%)", "setting": "[2]; [4]", "value": "29.63% and 35.29%"},
      {"measurement": "Population Mitotic Cells (%)", "setting": "[2]; [4]", "value": "91.21% and 93.33%"},
      {"measurement": "Population Normal (%)", "setting": "[2]; [4]", "value": "99.69% and 100%"},
      {"measurement": "Population Pyknosed Nuclei (%)", "setting": "[2]; [4]", "value": "57.05% and 87.1%"},
      {"measurement": "Total Cell Count", "setting": "[2]; [4]", "value": "320 and 155"},
      {"measurement": "Population Apoptotic (%)", "setting": "[2]; [5]", "value": "13.4% and 12.71%"},
      {"measurement": "Population Fragmented Nuclei (%)", "setting": "[2]; [5]", "value": "1.54% and 2.04%"},
      {"measurement": "Population Healthy Nuclei (%)", "setting": "[2]; [5]", "value": "79.73% and 37.76%"},
      {"measurement": "Population Hoechst High Intensity Objects (%)", "setting": "[2]; [5]", "value": "0% and 0.51%"},
      {"measurement": "Population Membrane Permeable-Phenotype (%)", "setting": "[2]; [5]", "value": "1.21% and 2.7%"},
      {"measurement": "Population Mitochondria Different-Phenotype (%)", "setting": "[2]; [5]", "value": "16.46% and 10.81%"},
      {"measurement": "Population Mitotic Cells (%)", "setting": "[2]; [5]", "value": "86.6% and 87.29%"}
    ]}
  ]
}
